Source: PubChem (The Scripps Research Institute Molecular Screening Center)
PAD4 FP inh: human PAD4 inhibitors, primary screen, biochemical, fluorescence polarization, 1536-well format | recombinant PAD4, RCA probe fluorescence polarization | Protein-arginine deiminase type-4 (Homo sapiens), Q9UM07 | inhibition, % at 6.36 µM | actives 0.41% (n = 330,000) | AID 485272, 2010;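 active means percent inhibition above a cutoff equal to the mean of all tested compounds plus 3 SD, cut at about 15% in these data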
PME-1 inh: PME-1 inhibitors via competitive probe labeling, primary screen, biochemical, fluorescence polarization, FP-Rh probe, HTS; recombinant PME-1; inhibition, % at 5.9 µM; actives 0.53% (n = 320,000); AID 2130, 2009;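 active means inhibition above the campaign mean of all compounds plus 3 SD, cut at about 26% in these data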;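 further: competitive labeling of PME-1 active site by serine hydrolase directed probe; inhibitors block probe labeling so polarization falls and inhibition rises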
PRMT1 FP inh: PRMT1 methyltransferase inhibitors, primary screen, biochemical, fluorescence polarization; Protein arginine N-methyltransferase 1 (Homo sapiens), Q99873; recombinant PRMT1, activity-based probe fluorescence polarization; inhibition, % at 2.79 µM; actives 1.3% (n = 370,000);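 active means inhibition above about 21% made by adding two undisclosed values, limit read from the data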
Target sequence (Q99873 whole entry, looked up): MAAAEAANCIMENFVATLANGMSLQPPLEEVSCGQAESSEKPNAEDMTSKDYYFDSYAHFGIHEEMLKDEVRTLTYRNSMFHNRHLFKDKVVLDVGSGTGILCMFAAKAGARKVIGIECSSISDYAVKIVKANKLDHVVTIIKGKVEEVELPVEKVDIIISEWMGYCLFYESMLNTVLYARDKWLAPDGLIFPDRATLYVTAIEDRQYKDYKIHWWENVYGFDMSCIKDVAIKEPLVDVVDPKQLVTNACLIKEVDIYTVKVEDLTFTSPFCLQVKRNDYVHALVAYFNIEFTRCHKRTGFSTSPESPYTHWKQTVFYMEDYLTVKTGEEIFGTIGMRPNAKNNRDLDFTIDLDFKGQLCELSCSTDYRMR
GSTO1 counter: inhibitors of recombinant GSTO1, primary screen, counter-screen for RBBP9 inhibitor project, biochemical, fluorescence polarization | Glutathione S-transferase omega-1 (Homo sapiens), P78417 | activity-based probe fluorescence polarization | inhibition, % at 5.96 µM | actives 1.1% (n = 300,000) | AID 1974, 2009;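 active means inhibition above the campaign mean inhibition plus 3 SD, cut at about 35% in these data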
Target sequence (P78417 whole entry, looked up): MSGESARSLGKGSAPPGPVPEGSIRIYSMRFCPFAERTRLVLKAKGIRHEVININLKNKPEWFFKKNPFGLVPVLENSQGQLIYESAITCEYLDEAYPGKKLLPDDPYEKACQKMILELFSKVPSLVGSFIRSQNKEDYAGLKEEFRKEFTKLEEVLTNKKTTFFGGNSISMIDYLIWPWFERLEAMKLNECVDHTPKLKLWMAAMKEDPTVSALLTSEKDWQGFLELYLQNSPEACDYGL
Fam108B inh: mouse Fam108B serine hydrolase inhibitors, primary screen, counter-screen for RBBP9 inhibitor project, biochemical, fluorescence polarization | recombinant Fam108B, FP-Rh probe fluorescence polarization | inhibition, % at 9.51 µM | actives 0.33% (n = 300,000) | AID 1947, 2009;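 active means inhibition above the screen mean inhibition plus 3 SD, computed separately per campaign, cut at about 18% in these data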;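 further: inhibitors lower polarization as less probe binds the enzyme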
RBBP9 inhibitor: human RBBP9 inhibitors, primary screen, biochemical, fluorescence polarization, FP-Rh probe, HTS; Serine hydrolase RBBP9 (Homo sapiens), O75884; recombinant RBBP9; actives 0.2% (n = 220,000); inhibition, % at 7.94 µM;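 active means inhibition above the campaign mean of all tested compounds plus 3 SD, cut at about 14% in these data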
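Material: RBBP9 protein. Amount: RBBP9 at 2.5 µM in dispensed solution, before mixing. Schedule: 30 min then 45 min, 25 °C. Medium: Tris buffer pH 8.0, NaCl, Pluronic. Measured by: fluorescence polarization. Measure: percent inhibition from mP, scaled between DMSO and no-protein wells. Replication: one well per compound.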
Fam108b inh conf: mouse Fam108b serine hydrolase inhibitors, confirmation, counter-screen for RBBP9 inhibitor project, biochemical, fluorescence polarization, triplicate | shares compounds with Fam108B inh | recombinant Fam108b, FP-Rh probe fluorescence polarization | inhibition, % at 9.51 µM | actives 44% (n = 930) | AID 1978, 2009;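 active means inhibition above a limit from the primary screen, the mean over all compounds plus 3 SD, cut at about 19% in these data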;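 further: inhibitors free the probe so polarization falls as inhibition rises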
Fam108b ABPP HTS: inhibition of mouse Fam108b by HTS hits, late-stage follow-up, biochemical, gel-based ABPP, soluble recombinant form. inhibition, % at 20 µM. actives 44% (n = 260). shares compounds with Fam108B inh. fluorophosphonate probe. AID 588649, 2011; in the data active means inhibition above about 40%
GSTO1 confirm: GSTO1 inhibitor hit confirmation, counter-screen for RBBP9 inhibitor project, biochemical, fluorescence polarization, triplicate. shares compounds with GSTO1 counter. recombinant GSTO1, probe fluorescence polarization. inhibition, % at 5.96 µM. actives 54% (n = 2,400);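 active means inhibition above the primary screen's cutoff, its mean inhibition plus 3 SD, cut at about 35% in these data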;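 further: loss of polarization as inhibitors block binding of rhodamine sulfonate ester activity probe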
Of the large screens only hits and unclear results are named; the others gave an inactive call (follow-up assays come after a bar, where shown). Compounds with a hit are over-represented: about 2.3% of the library has one in this group of screens.

NS(=O)(=O)c1ccc(-c2ccc(/C=N/Nc3ccc(C(=O)O)cc3)o2)cc1	none
Cn1c(O)c(C=NNC(=O)c2cc3ccccc3cc2O)c2ccccc21	none (no result: PAD4 FP inh, PME-1 inh, PRMT1 FP inh, GSTO1 counter, Fam108B inh, RBBP9 inhibitor) | Fam108b ABPP HTS 55
Cc1ccc(C2Nc3cccc4cccc(c34)N2)s1	GSTO1 counter 44, Fam108B inh 29 | Fam108b inh conf inactive | GSTO1 confirm inactive
Cc1[nH]n(-c2ccccc2)c(=O)c1N=Nc1c(O)cc(S(=O)(=O)N(C)C)c2ccccc12	PME-1 inh 54, GSTO1 counter 47, Fam108B inh 75 (no result: RBBP9 inhibitor) | Fam108b inh conf 89 | Fam108b ABPP HTS inactive | GSTO1 confirm 71
Oc1ccc(/C=N\Nc2cc(N3CCOCC3)nc(N3CCOCC3)n2)c(O)c1	none
Cn1c(=S)[nH]c2cccnc21	none
CCc1ccc(S(=O)(=O)/N=C2\C=C(Nc3ccc(C(=O)O)cc3)C(=O)c3ccccc32)cc1	PAD4 FP inh 69, PME-1 inh 30, GSTO1 counter 94, Fam108B inh 58 (no result: RBBP9 inhibitor) | Fam108b inh conf 74 | Fam108b ABPP HTS inactive | GSTO1 confirm 91
O=C(CN1CCN(Cc2ccccc2Cl)CC1)N=Nc1c(O)[nH]c2ccccc12	none
Cc1ccc(C(C)C)c(OCC(=O)NC(=S)Nc2ccccc2N2CCOCC2)c1	none (no result: RBBP9 inhibitor)
Cc1sc2ncn3ncnc3c2c1C	none
CN(CC(=O)NC1CCCCCCC1)S(=O)(=O)c1cccc2cccnc12	none
CC(=O)Nc1ncc2c(n1)CC(c1ccco1)CC2=O (centres undefined)	none
COc1ccccc1C(=O)NCCC(=O)N(C)Cc1cccs1	none (no result: RBBP9 inhibitor)
O=C(O)CC(Cc1ccccc1)C(=O)NCC12CC3CC(CC(C3)C1)C2 (centres undefined)	none
NC(=O)C1CCN(C2=C(Cl)C(=O)c3ccccc3C2=O)CC1	PRMT1 FP inh 25, GSTO1 counter 87, Fam108B inh 51 | Fam108b inh conf 59 | Fam108b ABPP HTS inactive | GSTO1 confirm 80
COC1=CC(=O)C(O)=C(CCCCCCC/C=C/CCCCCCCC2=C(O)C(=O)C=C(OC)C2=O)C1=O	GSTO1 counter 91, Fam108B inh 47 (no result: PRMT1 FP inh, RBBP9 inhibitor) | Fam108b inh conf 52 | GSTO1 confirm 90
N#Cc1c(NC(=O)c2ccccc2)sc2c1CCCCC2	none
CC(C)CC(=O)c1c[nH]c(C(=O)NCc2cccs2)c1	none
CCOC(=O)C1=C(CSc2nc(-c3ccncc3)ccc2C#N)OC(N)=C(C#N)C1c1ccc(OC)cc1 (centres undefined)	none
Cc1ccc(S(=O)(=O)/N=C2/C=C(Sc3ncn[nH]3)C(=O)c3ccccc32)c(C)c1	PAD4 FP inh 16, PME-1 inh 36, GSTO1 counter 91, Fam108B inh 60 (no result: PRMT1 FP inh) | Fam108b inh conf 34 | GSTO1 confirm 93
Cc1ccc(S(=O)(=O)Nc2ccc(N=Nc3ccc(O)cc3)cc2)cc1	none
O=C(Nc1nc(-c2ccco2)c(-c2ccco2)s1)c1cnccn1	PRMT1 FP inh 37, GSTO1 counter 45, Fam108B inh 25 (no result: RBBP9 inhibitor) | Fam108b inh conf inactive | GSTO1 confirm inactive
Nc1ncc(Br)cc1N=Cc1ccccc1	none
CCOc1ccc(-c2ccc(/C=C3/C(=N)N4C=CSC4=NC3=O)o2)c([N+](=O)[O-])c1	none
O=C1CCN(Cc2ccccc2)CCN1CCSc1ccccc1	none (no result: RBBP9 inhibitor)
Nc1c(N2CCCC2)cc(Cl)c2nonc12	PME-1 inh 31, GSTO1 counter 95, Fam108B inh 54 (no result: PRMT1 FP inh) | Fam108b inh conf 42 | Fam108b ABPP HTS inactive | GSTO1 confirm 49
CC(C(=O)O)N1C(=O)/C(=C/C=C/c2ccco2)SC1=S (centres undefined)	PRMT1 FP inh 56, GSTO1 counter 64, Fam108B inh 30 | Fam108b inh conf inactive | GSTO1 confirm inactive
N#Cc1c(SCC(=O)Nc2nncs2)sc2c(O)cc(=O)[nH]c12	PRMT1 FP inh 46, GSTO1 counter 51, Fam108B inh 32 (no result: RBBP9 inhibitor) | Fam108b inh conf inactive | GSTO1 confirm 63
CCOC(=O)C1CCN(C(=O)Nc2ccc3nc(-c4ccco4)c(-c4ccco4)nc3c2)CC1	GSTO1 counter 80, Fam108B inh 34 (no result: PRMT1 FP inh) | Fam108b inh conf 40 | Fam108b ABPP HTS inactive | GSTO1 confirm inactive
CCOc1ccc2nc(N3C(=O)/C(=C/c4ccccc4)NC3=S)sc2c1	GSTO1 counter 59, Fam108B inh 20 | Fam108b inh conf inactive | GSTO1 confirm 55
O=C(O)c1ccc(N/N=C/c2ccc(-c3cccc(Cl)c3)o2)cc1	none
Nc1c(S(=O)(=O)O)cc(NC(=O)c2ccccc2)c2c1C(=O)c1ccccc1C2=O	PME-1 inh 54, GSTO1 counter 41, Fam108B inh 53 (no result: PRMT1 FP inh, RBBP9 inhibitor) | Fam108b inh conf 50 | GSTO1 confirm 63
N#Cc1c(N2CCCC(O)C2)nc(N)c2c(N)nc3c(c12)CC(=O)N3C12CC3CC(CC(C3)C1)C2 (centres undefined)	GSTO1 counter 79, Fam108B inh 19 | Fam108b inh conf inactive | GSTO1 confirm 88
Nc1ccc(N2CCCCC2)c2nonc12	PAD4 FP inh 69, PME-1 inh 34, GSTO1 counter 92, Fam108B inh 67 | Fam108b inh conf inactive | GSTO1 confirm 62
COc1ccc2nc(N3C(=O)/C(=C/c4ccccc4)NC3=S)sc2c1	PME-1 inh 58, GSTO1 counter 42, Fam108B inh 20 | Fam108b inh conf 22 | GSTO1 confirm 56
CC/C(=N\Nc1ccnc2cc(Cl)ccc12)c1ccc(O)cc1	none (no result: RBBP9 inhibitor)
O=C(NC(=S)N1CCc2ccccc21)c1ccccc1	none
CCOC(=O)c1ccc2c(c1)C1C=CCC1C(C(=O)O)N2 (centres undefined)	GSTO1 counter 52, Fam108B inh 56 (no result: PRMT1 FP inh) | Fam108b inh conf 33 | Fam108b ABPP HTS inactive | GSTO1 confirm 39
